Data published in ChEMBL document CHEMBL1133891, “Substituted 4-phenyl-2-(phenylcarboxamido)-1,3-thiazole derivatives as antagonists for the adenosine A(1) receptor” (Bioorg Med Chem Lett, 2001).

Tests used:
[1] = molecular target: T1, Adenosine receptor A3 (Homo sapiens) (UniProt P0DMS8); assay: Percent displacement of [125I]-AB MECA from human Adenosine A3 receptor expressed in HEK 293 cells at 1 uM; format: cell-based; settings: HEK293
T1 sequence (whole entry): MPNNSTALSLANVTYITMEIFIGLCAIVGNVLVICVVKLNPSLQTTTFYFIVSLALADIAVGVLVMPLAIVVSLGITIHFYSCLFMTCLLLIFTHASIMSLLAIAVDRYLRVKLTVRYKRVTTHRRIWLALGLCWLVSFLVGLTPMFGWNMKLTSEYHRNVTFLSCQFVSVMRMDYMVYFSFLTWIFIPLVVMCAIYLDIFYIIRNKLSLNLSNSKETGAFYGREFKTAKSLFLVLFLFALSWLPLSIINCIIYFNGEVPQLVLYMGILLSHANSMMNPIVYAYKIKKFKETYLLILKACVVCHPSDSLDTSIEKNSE

[2] = molecular target: Adenosine receptor A2a (Rattus norvegicus) (UniProt P30543); assay: Percent displacement of [3H]ZM-241385 from A2A receptor in rat striatal membrane at 10 uM; format: cell membranes; settings: Striatum
[3] = molecular target: T2, Adenosine receptor A1 (Rattus norvegicus, UniProt P25099); assay: Displacement of [3H]DPCPX from Adenosine A1 receptor of rat cortical membrane
T2 sequence (P25099 whole entry): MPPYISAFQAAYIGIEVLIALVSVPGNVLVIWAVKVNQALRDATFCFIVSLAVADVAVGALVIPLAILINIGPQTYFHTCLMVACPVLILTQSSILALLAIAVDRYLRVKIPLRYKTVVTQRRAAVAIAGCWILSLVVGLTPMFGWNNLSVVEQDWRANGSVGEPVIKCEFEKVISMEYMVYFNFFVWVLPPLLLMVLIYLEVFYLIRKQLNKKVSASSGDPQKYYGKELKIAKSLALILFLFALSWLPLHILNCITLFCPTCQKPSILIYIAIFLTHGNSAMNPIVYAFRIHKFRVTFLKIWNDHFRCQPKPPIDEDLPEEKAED
Method in brief: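 Competition binding on rat brain cortex membranes, displacing the A1 radioligand [3H]DPCPX. Displacement experiments run without GTP.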

Chain of Adenosine receptor A2a (Rattus norvegicus) (P30543 whole entry): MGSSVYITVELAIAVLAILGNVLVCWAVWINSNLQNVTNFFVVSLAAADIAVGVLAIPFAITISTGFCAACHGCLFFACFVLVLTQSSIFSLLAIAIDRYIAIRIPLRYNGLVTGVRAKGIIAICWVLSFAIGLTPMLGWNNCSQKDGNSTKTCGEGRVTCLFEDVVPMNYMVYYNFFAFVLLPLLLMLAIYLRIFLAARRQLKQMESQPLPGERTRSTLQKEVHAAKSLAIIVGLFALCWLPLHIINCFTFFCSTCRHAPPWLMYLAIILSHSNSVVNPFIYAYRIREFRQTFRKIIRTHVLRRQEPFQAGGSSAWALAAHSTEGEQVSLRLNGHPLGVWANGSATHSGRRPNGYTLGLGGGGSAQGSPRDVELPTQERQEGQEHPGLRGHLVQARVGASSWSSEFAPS

Row | SMILES | Displacement [1] [%] | Displacement [2] [%] | Ki [3] [nM]
1 | CC(C)(C)c1ccc(C(=O)Nc2nc(-c3ccccc3)cs2)cc1 | 27 | 2 | 
2 | O=C(Nc1nc(-c2ccccc2)cs1)c1ccc(Cl)cc1 | 63 | 15 | 18
3 | O=C(Nc1nc(-c2ccccc2)cs1)c1ccc(Br)cc1 | 58 | 14 | 33
4 | O=C(Nc1nc(-c2ccccc2)cs1)c1ccc([N+](=O)[O-])cc1 | 35 | 9 | 22
5 | O=C(Nc1nc(-c2ccccc2)cs1)c1ccc(Cl)cc1Cl | 22 | 17 | 58
6 | Cc1ccc(C(=O)Nc2nc(-c3ccccc3)cs2)cc1 | 66 | 13 | 36
7 | O=C(Nc1nc(-c2ccccc2)cs1)c1cccc(Cl)c1 | 42 | 3 | 86
8 | O=C(Nc1nc(-c2ccccc2)cs1)c1ccc(C(F)(F)F)cc1 | 18 | 0 | 165
9 | O=C(Nc1nc(-c2ccccc2)cs1)c1ccccc1 | 42 | 21 | 39
10 | O=C(Nc1nc(-c2ccccc2)cs1)c1ccc(Cl)c(Cl)c1 | 20 | 6 | 59
